TbMetRS inhib – blocks T. brucei methionyl-tRNA synthetase activity; 0.4% of 360,000 active; purified T. brucei MetRS, ATP depletion, Kinase-Glo luminescence; inhibition, % at 11.9 µM;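 active = inhibition above a per-plate cutoff of the control wells' mean inhibition plus 3 SD, cut at about 5.5% in these data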;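 note: 0% = DMSO wells median and 100% = median of wells with control inhibitor compound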
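assay system = parasite MetRS enzyme | timing = 15 min preincubation, 2 h reaction, all 25 °C | evaluation = percent inhibition relative to median high and low control wells | medium = HEPES buffer containing pyrophosphatase, BSA, spermine, DTT | compound = single dose, 11.9 µM final nominal, 0.9% final DMSO | detection = Kinase-Glo luminescence, ATP depletion format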
ERp5 inh – inhibitors of human ERp5; Q15084; ERp5 insulin aggregation, absorbance 650 nm, 90 min; 0.05% of 350,000 active; inhibition, % at 9.99 µM;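 active = mean replicate inhibition above about 25%, with every replicate also reaching it, limit read from the data, passing the limit was not always enough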
PDI turbidity – blocks human protein disulfide isomerase activity; PDI insulin aggregation turbidity, A650, 90 min; inhibition, % at 10 µM; 0.052% of 350,000 active; AID 588391;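 active = mean inhibition across replicates of 30% or more, whatever share of single replicates reach that level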
Target sequence (P07237 whole entry, looked up): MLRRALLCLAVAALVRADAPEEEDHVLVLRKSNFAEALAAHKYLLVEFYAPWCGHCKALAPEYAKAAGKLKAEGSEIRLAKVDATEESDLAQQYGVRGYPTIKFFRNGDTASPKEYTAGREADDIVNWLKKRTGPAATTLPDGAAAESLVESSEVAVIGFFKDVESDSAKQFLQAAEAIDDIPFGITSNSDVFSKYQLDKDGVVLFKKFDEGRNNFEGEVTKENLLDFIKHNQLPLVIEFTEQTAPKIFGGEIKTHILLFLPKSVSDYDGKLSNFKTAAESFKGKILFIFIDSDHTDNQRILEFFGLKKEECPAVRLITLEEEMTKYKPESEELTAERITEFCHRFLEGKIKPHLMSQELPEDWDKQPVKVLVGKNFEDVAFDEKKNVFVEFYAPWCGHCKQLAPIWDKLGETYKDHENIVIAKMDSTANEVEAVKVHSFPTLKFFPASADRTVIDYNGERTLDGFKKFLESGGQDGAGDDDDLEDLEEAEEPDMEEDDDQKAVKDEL
Tb MetRS conf – confirmation of Trypanosoma brucei MetRS inhibitors; T. brucei MetRS enzyme, luminescence (ATP depletion); shares compounds with TbMetRS inhib; inhibition, % at 11.9 µM; 93% of 1,400 active; in the data active = inhibition above about 7%
Jurkat cytotox – Jurkat T cell cytotoxicity for MetRS hits; shares compounds with TbMetRS inhib; Jurkat cells viability, ATP luminescence; inhibition, % at 8.3 µM; 12% of 1,400 active; in the data active = inhibition above about 15%;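 note: 0% = vehicle and 100% = reference inhibitor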
Tb MetRS inh FP – inhibits T. brucei methionyl tRNA synthetase in orthogonal FP test. shares compounds with TbMetRS inhib. purified T. brucei MetRS, fluorescence polarization. AID 651607. inhibition, % at 11.9 µM. 44% of 1,400 active; in the data active = inhibition above about 17%;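 note: 0% = vehicle wells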
Starred values were filed as active, the others as inactive; x = no result given. Shown are actives, neighbours in structure and some others; about 0.4% of the full set was active somewhere.

SMILES	TbMetRS inhib	ERp5 inh	PDI turbidity	Tb MetRS conf	Jurkat cytotox	Tb MetRS inh FP
OC(c1cc(F)cc(Cl)c1)c1ncc(-c2ccccc2C(F)(F)F)[nH]1 (configuration not stated)	26*	0	10	48*	81*	23*
CC(=O)N1[C@@H](CO)[C@@H](c2ccccc2)C12CN(C(=O)Cc1ccccc1)C2	x	-1	x	x	x	x
O=C(NC1CCC1)[C@@H]1[C@@H](CO)[C@@H]2Cn3c(ccc(C4=CCCC4)c3=O)[C@H]1N2CC1CC1	x	-1	x	x	x	x
O=C(NCc1cc(Cl)cc(Cl)c1)c1csc([C@@H]2C[C@H](O)[C@@H](CO)O2)n1	22*	3	15	60*	-2	35*
Cc1ccccc1-c1cnc(C(O)c2ccc(Cl)cc2C)[nH]1 (configuration not stated)	0	0	17	x	x	x
CCC(=O)Nc1ccc2c(c1)C(=O)N(C)C[C@@H](OC)[C@@H](C)CN(Cc1ccccn1)[C@@H](C)CO2	x	-5	x	x	x	x
COc1ccc([C@H]2C[C@H]3C(Br)=CC2C(=O)[C@]32CO2)cc1OC	x	0	x	x	x	x
COc1cccc(CN2CCC3(CC2)CN(S(C)(=O)=O)[C@@H](CO)c2[nH]c4cc(OC)ccc4c23)c1	x	-7	x	x	x	x
O=C(CCN(CCO)Cc1ccccc1)Nc1ccc(Br)cc1	20*	x	1	40*	0	15
C[C@H](CO)N1C[C@H](C)[C@H](CN(C)C(=O)CCC(F)(F)F)OCCCC[C@H](C)Oc2ccc(N(C)C)cc2C1=O	x	3	x	x	x	x
COCCCN1CC(=O)N2C(c3cccc(C)c3)c3[nH]c4ccccc4c3C[C@H]2C1=O (some centres not stated)	5	0	-6	x	x	x
CCN(CC)c1cc(Cl)c2nonc2c1N	0	3	-1	x	x	x
O=C(N[C@H]1CC[C@H](CCNS(=O)(=O)c2cccc(Cl)c2)O[C@@H]1CO)c1ccncc1	x	13	x	x	x	x
C[C@H]1CN([C@@H](C)CO)C(=O)Cc2cc(NC(=O)CCCCCC(=O)Nc3ccccc3N)ccc2O[C@H]1CN(C)Cc1ccc(C(F)(F)F)cc1	x	7	x	x	x	x
C[C@H]1CN([C@@H](C)CO)C(=O)CCCn2cc(nn2)CO[C@H]1CN(C)Cc1ccc(C(=O)O)cc1	x	1	x	x	x	x
O=C(c1ccncc1)c1ccc(N2CCN(C3CC(=O)N(Cc4ccccc4)C3=O)CC2)cc1 (configuration not stated)	15*	x	12	28*	13	6
CC1CCN(CCCOc2ccc(Br)cc2Cl)CC1	4	0	10	x	x	x
O=C(NCc1cc(Cl)cc(Cl)c1)c1ccc2nc([C@@H]3O[C@H](CO)[C@@H](O)[C@H]3O)[nH]c2c1	11*	2	2	45*	-2	25*
COc1ccc2c(CC(=O)OCC(=O)Nc3ccc(C)cc3)coc2c1	9.8*	0	-7	25*	4	9
O=[N+]([O-])c1ccc(N2CCN(c3ccccc3O)CC2)cc1	0	0	2	x	x	x
COc1ccc(CNC(=O)C[C@@H]2C=C[C@H](NC(=O)CN(C)C)[C@H](CO)O2)cc1	x	-6	x	x	x	x
COC(=O)c1ccc(C2c3[nH]c4ccccc4c3C[C@H]3C(=O)N(C)CC(=O)N23)cc1 (some centres not stated)	-1	1	-103	x	x	x
COc1ccc2c3c(n(C)c2c1)[C@@H](CO)N(CC1CC1)CC31CCN(C(=O)CN(C)C)CC1	x	18	x	x	x	x
Cc1ccccc1-c1cnc(C(O)c2cc(Cl)cc(Cl)c2)[nH]1 (configuration not stated)	53*	13	7	81*	6	57*
O=C(NCC[C@H]1CC[C@H](NC(=O)C2CCCC2)[C@@H](CO)O1)c1ccc(F)cc1	x	-2	x	x	x	x
SMILES	TbMetRS inhib	ERp5 inh	PDI turbidity	Tb MetRS conf	Jurkat cytotox	Tb MetRS inh FP
COc1ccccc1CNC(=O)COC(=O)c1ccc(Cl)c(N)c1	3	-2	-3	x	x	x
COC(=O)c1cn(CC(=O)N2CCOCC2)nn1	x	-2	x	x	x	x
O=C1[C@@H]2Cc3c([nH]c4ccccc34)C(c3ccccc3)N2C(=O)CN1C1CC1 (some centres not stated)	0	5	-3	x	x	x
N#C[C@H]1[C@@H](c2ccccc2C2=CCCCC2)[C@@H](CO)N1C(=O)Cc1ccncc1	x	0	x	x	x	x
CCN(CCC(=O)Nc1ccc(Br)c(C)c1)Cc1ccccc1	0	x	0	x	x	x
COc1ccc2c3c(n(C)c2c1)[C@@H](CO)N(Cc1ccccc1)CC31CCN(C(=O)Nc2cccc(F)c2)CC1	x	2	x	x	x	x
O=C(Nc1ccc(S(=O)(=O)Nc2cnc3ccccc3n2)cc1)c1ccc(Cl)c([N+](=O)[O-])c1	12*	4	-1	24*	-1	7
COc1cccc(C2c3[nH]c4ccccc4c3C[C@H]3C(=O)N(c4ccccc4C(=O)N4CCCC4C(=O)O)C(=O)N23)c1 (some centres not stated)	6.4*	0	x	16*	-1	4
C[C@@H]1CN([C@H](C)CO)C(=O)c2ccccc2-c2ccccc2CO[C@@H]1CN(C)S(=O)(=O)c1ccccc1C#N	x	0	x	x	x	x
Cc1ccc(C(O)c2ncc(-c3ccc4ccccc4c3)[nH]2)cc1 (configuration not stated)	0	4	-3	x	x	x
Nc1nc(N)c(-c2cccc(C(F)(F)F)c2)c(Cc2cccc(C(F)(F)F)c2)n1	16*	-1	8	60*	-6	34*
NC(=S)Nc1cccc(-c2n[nH]c(=S)o2)c1	14*	-4	-13	35*	1	17*
O=C(NCc1cc(Cl)cc(Cl)c1)c1ccc2sc([C@H]3C[C@H](O)[C@@H](CO)O3)nc2c1	27*	-5	-13	69*	7	39*
OC(c1cc(F)cc(Cl)c1)c1ncc(-c2ccc(Cl)cc2)[nH]1 (configuration not stated)	34*	6	-29	69*	12	47*
C[C@@H]1CN([C@@H](C)CO)C(=O)c2c(c3ccccc3n2C)-c2ccccc2CO[C@H]1CN(C)C(=O)Nc1ccccc1	x	-1	x	x	x	x
O=C(NCc1cccs1)c1csc(COCCO)n1	0	1	8	x	x	x
COc1ccc2c3c(n(C)c2c1)[C@@H](CO)N(C(=O)c1ccccn1)CC31CCN(C(=O)Cc2ccccc2)CC1	x	0	x	x	x	x
CN1CC(=O)N2C(c3cccc([N+](=O)[O-])c3)c3[nH]c4ccccc4c3C[C@H]2C1=O (some centres not stated)	78*	4	-1	105*	-5	91*
